Data set [1] in a line: folding enthalpy; higher = less favourable; fluorescence melt of hairpins on a sequencing array, two-state fit. To be noted: sodium 0.088 M. The procedure, abridged:
(§1)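 With Cy3 and quencher oligos annealed, library hairpins on a sequenced MiSeq flow cell were imaged for Cy3 fluorescence in 50 mM Na-HEPES pH 8.0, 25 mM NaCl, in 2.5 °C steps up to 60 °C. Melting temperature and folding enthalpy were derived from bootstrapped two-state fits of signals normalised to pre-quench Cy3 and to control constructs. Four replicates were combined by inverse variance, with fitted temperatures raised by 9.35 °C to match UV melts.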

Data set [2] can be described thus: melting temperature; fluorescence melt of hairpins on a sequencing array, two-state fit, raised by 9.35 °C to match UV melts. Conditions: sodium 0.088 M. The method, boiled down: as §1

As for GATCCCGCCTGGGATC ((((((....)))))), in data set [1], the folding enthalpy was -39.1 kcal/mol. Moreover, the Tm in data set [2] was 64.9 °C.
The matching figures for GATCCCGCGGGGGATC ((((((....)))))): -31 kcal/mol and 59.9 °C.
Taken in the same sequence, the figures for GATCCCGCTTGGGATC ((((((....)))))) were -46.9 kcal/mol and 59.5 °C.
On to GATCCCGGACGGGATC ((((((....)))))), for which the folding enthalpy in data set [1] is -34.5 kcal/mol. In data set [2], the Tm came to 68.5 °C.
The matching figures for GATCCCGGCGGGATC ((((((...)))))): -36.5 kcal/mol and 68.2 °C.
GATCCCGGCGGGGATC ((((((....)))))): in data set [1], the folding enthalpy is -47.7 kcal/mol. Further, the Tm in data set [2] worked out at 61.3 °C.
Taken in the same sequence, the figures for GATCCCGGCTGGGATC ((((((....)))))) were -32 kcal/mol and 60.4 °C.
Taken in the same sequence, the figures for GATCCCGTCGGGATC ((((((...)))))) were -37.7 kcal/mol and 67.2 °C.
Taken in the same sequence, the figures for GATCCCGTGCGGGATC ((((((....)))))) were -35.8 kcal/mol and 66.3 °C.
For the sequence GATCCCGTTCGGGATC ((((((....)))))), the folding enthalpy in data set [1] was -43.2 kcal/mol. Further, in data set [2], the Tm amounted to 67.8 °C.
Taken in the same sequence, the figures for GATCCCTAGAGGGATC ((((((....)))))) were -40.2 kcal/mol and 59 °C.
Taken in the same sequence, the figures for GATCCCTAGGGGATC ((((((...)))))) were -35.4 kcal/mol and 61.1 °C.
The matching figures for GATCCCTAGGGGGATC ((((((....)))))): -34.8 kcal/mol and 60.4 °C.
With GATCCCTCGTGGGATC ((((((....)))))), the folding enthalpy in data set [1] was -40.2 kcal/mol. Further, in data set [2], the Tm was 62.2 °C.
The matching figures for GATCCCTGCGGGATC ((((((...)))))): -35.8 kcal/mol and 66.1 °C.
Take GATCCCTGGAGGGATC ((((((....)))))): in data set [1], the folding enthalpy is -34.4 kcal/mol. For the same sequence, the Tm in data set [2] was 59.4 °C.
Consider GATCCCTTCGGGATC ((((((...)))))), for which the folding enthalpy in data set [1] is -41.1 kcal/mol. The Tm in data set [2] was 65.3 °C.
The matching figures for GATCCCTTGAGGGATC ((((((....)))))): -42.9 kcal/mol and 62.4 °C.
For GATCCGAACCGGATC ((((((...)))))), in data set [1], the folding enthalpy is -40.2 kcal/mol. Also, the Tm in data set [2] turned out to be 57 °C.
Taken in the same sequence, the figures for GATCCGAAGACGGATC ((((((....)))))) were -37 kcal/mol and 54.7 °C.
The matching figures for GATCCGACATCGGATC ((((((....)))))): -46.8 kcal/mol and 55.8 °C.
Taken in the same sequence, the figures for GATCCGACCTCGGATC ((((((....)))))) were -40.9 kcal/mol and 59.1 °C.
Regarding GATCCGAGATCGGATC ((((((....)))))), in data set [1], the folding enthalpy is -42.3 kcal/mol. Also, the Tm in data set [2] was 56.4 °C.
The matching figures for GATCCGAGTGCGGATC ((((((....)))))): -40.6 kcal/mol and 59.1 °C.
As for GATCCGATACGGATC ((((((...)))))), the folding enthalpy in data set [1] is -32.7 kcal/mol. Further, the Tm in data set [2] stood at 59.6 °C.
Taken in the same sequence, the figures for GATCCGATCCGGATC ((((((...)))))) were -33.7 kcal/mol and 58.5 °C.
GATCCGCACACGGATC ((((((....)))))): the folding enthalpy in data set [1] was -44.5 kcal/mol. Besides, the Tm in data set [2] amounted to 59.9 °C.
Consider GATCCGCAGCCGGATC ((((((....)))))), for which, in data set [1], the folding enthalpy is -40.7 kcal/mol. In data set [2], the Tm was 55.9 °C.
The matching figures for GATCCGCATCCGGATC ((((((....)))))): -38 kcal/mol and 56.6 °C.
Taken in the same sequence, the figures for GATCCGCCGTCGGATC ((((((....)))))) were -40.7 kcal/mol and 56.9 °C.
The matching figures for GATCCGCCTTCGGATC ((((((....)))))): -44.3 kcal/mol and 55.9 °C.
With GATCCGCGAAAGCGCATC (((.(((....))).))), in data set [1], the folding enthalpy was -14.1 kcal/mol. The Tm in data set [2] was determined as 36.5 °C.
The matching figures for GATCCGCGCCGGATC ((((((...)))))): -33.9 kcal/mol and 60 °C.
The matching figures for GATCCGCGTCGGATC ((((((...)))))): -35.6 kcal/mol and 57.3 °C.
Taken in the same sequence, the figures for GATCCGCTACGGATC ((((((...)))))) were -31.7 kcal/mol and 57.2 °C.
Take GATCCGCTCCGGATC ((((((...)))))): the folding enthalpy in data set [1] was -37.5 kcal/mol. For the same sequence, the Tm in data set [2] came out at 59.2 °C.
The matching figures for GATCCGCTGTCGGATC ((((((....)))))): -42.1 kcal/mol and 57.8 °C.
Regarding GATCCGGACGCGGATC ((((((....)))))), in data set [1], the folding enthalpy is -38 kcal/mol. For the same sequence, the Tm in data set [2] came out at 59.5 °C.
Taken in the same sequence, the figures for GATCCGGATACGGATC ((((((....)))))) were -38.8 kcal/mol and 67.9 °C.
Taken in the same sequence, the figures for GATCCGGATCGGATC ((((((...)))))) were -35.4 kcal/mol and 55.6 °C.
Taken in the same sequence, the figures for GATCCGGGAAACCGAATC (((.(((....))).))) were -24.5 kcal/mol and 38.2 °C.
For the sequence GATCCGGTCTCGGATC ((((((....)))))), in data set [1], the folding enthalpy is -26.6 kcal/mol. Further, the Tm in data set [2] amounted to 58.6 °C.
The matching figures for GATCCGTACGCGGATC ((((((....)))))): -39.5 kcal/mol and 63.5 °C.
GATCCGTCACCGGATC ((((((....)))))): the folding enthalpy in data set [1] is -41.6 kcal/mol. Besides, the Tm in data set [2] was determined as 57.2 °C.
Consider GATCCGTCGGCGGATC ((((((....)))))), for which the folding enthalpy in data set [1] is -39.3 kcal/mol. In addition, in data set [2], the Tm worked out at 59 °C.
The matching figures for GATCCGTGACCGGATC ((((((....)))))): -44.1 kcal/mol and 56 °C.
On to GATCCGTGCTCGGATC ((((((....)))))), for which the folding enthalpy in data set [1] was -43.9 kcal/mol. Besides, the Tm in data set [2] is 59.7 °C.
The matching figures for GATCCGTGGTCGGATC ((((((....)))))): -38.8 kcal/mol and 58.7 °C.
For GATCCGTGTCGGATC ((((((...)))))), the folding enthalpy in data set [1] is -34.4 kcal/mol. Also, the Tm in data set [2] turned out to be 60.5 °C.
Taken in the same sequence, the figures for GATCCGTTATCGGATC ((((((....)))))) were -36 kcal/mol and 59.2 °C.
Taken in the same sequence, the figures for GATCCGTTGGCGGATC ((((((....)))))) were -36.5 kcal/mol and 59.6 °C.
Taken in the same sequence, the figures for GATCCGTTGTCGGATC ((((((....)))))) were -44.4 kcal/mol and 59.4 °C.
Consider GATCCGTTTACGGATC ((((((....)))))), for which, in data set [1], the folding enthalpy is -39.3 kcal/mol. The Tm in data set [2] is 68.1 °C.
Regarding GATCCGTTTCGGATC ((((((...)))))), the folding enthalpy in data set [1] is -38 kcal/mol. For the same sequence, the Tm in data set [2] is 63 °C.
Taken in the same sequence, the figures for GATCCTAAACAGGATC ((((((....)))))) were -31.5 kcal/mol and 49 °C.
Regarding GATCCTAACAAGGATC ((((((....)))))), the folding enthalpy in data set [1] was -32.6 kcal/mol. Besides, the Tm in data set [2] was 51.5 °C.
Taken in the same sequence, the figures for GATCCTAACAGGATC ((((((...)))))) were -40.5 kcal/mol and 55.3 °C.
Take GATCCTAACCAGGATC ((((((....)))))): in data set [1], the folding enthalpy is -32.3 kcal/mol. Also, the Tm in data set [2] came to 52 °C.
Taken in the same sequence, the figures for GATCCTAACTAGGATC ((((((....)))))) were -36.2 kcal/mol and 53.3 °C.
The matching figures for GATCCTAATTAGGATC ((((((....)))))): -45.2 kcal/mol and 52 °C.
Taken in the same sequence, the figures for GATCCTACCTAGGATC ((((((....)))))) were -31.6 kcal/mol and 53 °C.
As for GATCCTACGTAGGATC ((((((....)))))), the folding enthalpy in data set [1] was -40.6 kcal/mol. Further, the Tm in data set [2] stood at 53.3 °C.
The matching figures for GATCCTACTAGGATC ((((((...)))))): -36.2 kcal/mol and 53.6 °C.
For the sequence GATCCTAGAGAGGATC ((((((....)))))), the folding enthalpy in data set [1] is -35.4 kcal/mol. Moreover, the Tm in data set [2] was 48 °C.
The matching figures for GATCCTAGCAGGATC ((((((...)))))): -37 kcal/mol and 55.9 °C.
As for GATCCTAGCCAGGATC ((((((....)))))), in data set [1], the folding enthalpy was -40.2 kcal/mol. Besides, in data set [2], the Tm was 52.1 °C.
As to GATCCTAGGAAGGATC ((((((....)))))), the folding enthalpy in data set [1] was -32.8 kcal/mol. Further, the Tm in data set [2] was determined as 50.1 °C.
As to GATCCTAGGCAGGATC ((((((....)))))), the folding enthalpy in data set [1] was -35.4 kcal/mol. Also, the Tm in data set [2] is 53.3 °C.
Turning to GATCCTAGGGAGGATC ((((((....)))))), the folding enthalpy in data set [1] was -29.6 kcal/mol. Besides, the Tm in data set [2] is 51.8 °C.
Taken in the same sequence, the figures for GATCCTATCCAGGATC ((((((....)))))) were -33.8 kcal/mol and 53 °C.
The matching figures for GATCCTATCTAGGATC ((((((....)))))): -37.3 kcal/mol and 52.7 °C.
Taken in the same sequence, the figures for GATCCTATGCAGGATC ((((((....)))))) were -35.2 kcal/mol and 53 °C.
In the case of GATCCTATTAAGGATC ((((((....)))))), in data set [1], the folding enthalpy is -44.9 kcal/mol. In data set [2], the Tm was 52.2 °C.
The matching figures for GATCCTCACTAGGATC ((((((....)))))): -35.1 kcal/mol and 51.7 °C.
For the sequence GATCCTCAGAGGATC ((((((...)))))), the folding enthalpy in data set [1] is -31.6 kcal/mol. Further, the Tm in data set [2] was 52.1 °C.
The matching figures for GATCCTCATAGGATC ((((((...)))))): -37.4 kcal/mol and 53.1 °C.

These data come from the array DNA melting data of Ke et al. (doi:10.1101/2024.01.08.574731).
